The test system of assay [1] is Rattus norvegicus. The experiment in a line: Base line of mean aortic blood pressure in the conscious Renal hypertensive rat was determined after oral administration of 30 mg/kg. The class given is functional, Artery.
Assay [2] has as its system Rattus norvegicus. The experiment in a line: Maximum effect on blood pressure in the conscious Renal hypertensive rat after oral administration of 30 mg/kg. Type of assay: functional. In short, it runs like this:
(§1)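 Male CD albino rats were clipped at four weeks old, and hypertension developed over 3–4 weeks. Rats weighed 280–320 g at cannulation and had chronic aortic cannulae implanted 2–4 days before testing. Only rats with mean aortic pressure above 160 mmHg were used. Dosing was oral in 4% gum acacia (2 mL/kg). One-minute running averages were recorded every 30 min and reported as mean ± SEM, two-tailed p < 0.05.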

Assay [3] relates to Rattus norvegicus. The experiment in a line: Change in mean aortic blood pressure expressed in hours after an oral administration of 30 mg/kg in conscious renal hypertensive rats.
The target in assay [4] is Angiotensin-converting enzyme (Cavia porcellus). The experiment in a line: Inhibition of guinea pig serum Angiotensin I converting enzyme.
Assay [5] concerns Rattus norvegicus. Description: Inhibition of blood pressure increase produced by iv injection of angiotensin I in conscious normotensive rats at a dose of 30 mg/kg. The class given is functional.
Assay [6] concerns Rattus norvegicus. Description: Inhibition of blood pressure increase produced by iv injection of angiotensin I in conscious normotensive rats at a dose of 3 mg/kg. Type of assay: functional.
The subject of assay [7] is Rattus norvegicus. Description: Angiotensin I(AI) response to return to 70% of the pretreatment control response was determined at a dose of 3 mg/kg, iv. Type of assay: functional.
For assay [8], the system named is Rattus norvegicus. The experiment in a line: Angiotensin I(AI) response to return to 70% of the pretreatment control response was determined at a dose of 30 mg/kg, po. Type of assay: functional.
The subject of assay [9] is Rattus norvegicus. The experiment in a line: Change in mean aortic blood pressure expressed in hours after an oral administration of 3 mg/kg in conscious normotensive rats. The class given is functional, Artery.
Assay [10] relates to Rattus norvegicus. The experiment in a line: Change in mean aortic blood pressure expressed in hours after an oral administration of 30 mg/kg in conscious renal hypertensive rats. This is another data set of the same source.
The test system of assay [11] is Rattus norvegicus. Description: Change in mean aortic blood pressure expressed in hours after an oral administration of 3 mg/kg in conscious renal hypertensive rats.
Assay [12] deals with Rattus norvegicus. Description: Angiotensin I(AI) response to return to 70% of the pretreatment control response was determined at a dose of 3 mg/kg. The class given is functional.
In assay [13] the test system is Rattus norvegicus. Description: Base line of mean aortic blood pressure in the conscious Renal hypertensive rat was determined after oral administration of 3 mg/kg. The class given is functional. Particulars: Artery. In short, it runs like this: as §1

This is an account of results in ChEMBL document CHEMBL1122140, “Derivatives of the potent angiotensin converting enzyme inhibitor 5(S)-benzamido-4-oxo-6-phenylhexanoyl-L-proline: effect of changes at positions 2 and 5 of the hexanoic acid portion” (J Med Chem, 1982).

Each structure is given as a SMILES string.

`C[C@@H](CC(=O)[C@@H](Cc1ccccc1)NC(=O)c1ccccc1)C(=O)N1CCC[C@H]1C(=O)O`: the entries for the “Mean aortic blood pressure” value in assay [1] and in assay [2] were 183 mmHg and 163 mmHg, respectively. The Change in assay [3] was -20 mmHg.
As for `CCCCOC(=O)NC(Cc1ccccc1)C(=O)CCC(=O)N1CCCC1C(=O)O` (stereo not given), in assay [4], the I50 is 210 nM. In addition, the “Mean aortic blood pressure” value is 175 mmHg in assay [1] and 160 mmHg in assay [2]. Besides, in assay [3], the Change is -15 mmHg.
With `C[C@@H](CC(=O)[C@H](Cc1ccccc1)NC(=O)c1ccccc1)C(=O)N1CCC[C@H]1C(=O)O`, the “Mean aortic blood pressure” value was determined as 189 mmHg in assay [1] and 173 mmHg in assay [2]. This molecule also had an inhibition in vivo at 30 mg/kg in assay [5] of 71%. This molecule yielded an inhibition in vivo at 3 mg/kg in assay [6] of 74%. The AI recovery time in [7] is 71 min; in [8], above 180 min. The molecule also yielded a Change in assay [3] of -16 mmHg.
`C[C@H](CS)C(=O)N1CCC[C@H]1C(=O)O` [CAPTOPRIL]: the “Mean aortic blood pressure” value in assay [2] is 99 mmHg. Also, at 30 mg/kg the inhibition in vivo in [5] was 69%. This molecule also displayed an inhibition in vivo at 3 mg/kg in assay [6] of 95%.
Turning to `CCCCCCCC(=O)N[C@@H](Cc1ccccc1)C(=O)CCC(=O)N1CCCC1C(=O)O` (stereo not given in full), the I50 in [4] is 650 nM. The “Mean aortic blood pressure” value in assay [1] came out at 182 mmHg; in assay [2], 167 mmHg. In [3], the Change was -15 mmHg.
Take `CCCCCCCCCC(=O)N[C@@H](Cc1ccccc1)C(=O)CCC(=O)N1CCCC1C(=O)O` (stereo not given in full): in [4], the I50 turned out to be 6500 nM. Further, the “Mean aortic blood pressure” value in assay [1] was found to be 197 mmHg; in assay [2] it was 176 mmHg. In assay [9], this molecule showed a Change of -21 mmHg.
The corresponding values for `CCCCCC(=O)N[C@@H](Cc1ccccc1)C(=O)CCC(=O)N1CCCC1C(=O)O` (stereo not given in full) are 47 nM, 193 mmHg, 191 mmHg and -2 mmHg.
For `O=C(N[C@@H](Cc1ccccc1)C(=O)CCC(=O)N1CCC[C@H]1C(=O)O)c1ccccc1`, in assay [1], the “Mean aortic blood pressure” value stood at 190 mmHg. The same molecule gave an inhibition in vivo at 30 mg/kg in assay [5] of 48%. In assay [6], this molecule gave an inhibition in vivo at 3 mg/kg of 57%. Besides, in assay [3], the Change is -12 mmHg.
Regarding `C[C@H](CC(=O)[C@@H](Cc1ccccc1)NC(=O)c1ccccc1)C(=O)N1CCC[C@H]1C(=O)O`, the “Mean aortic blood pressure” value in [1] was 188 mmHg; in assay [2] it was 166 mmHg. In addition, the Change in assay [9] was -22 mmHg.
For `C[C@H](CC(=O)[C@H](Cc1ccccc1)NC(=O)c1ccccc1)C(=O)N1CCC[C@H]1C(=O)O`, the Change in assay [10] is -38 mmHg; in assay [11] it was -40 mmHg. The Mean aortic blood pressure amounted to 197 mmHg in [1] and 159 mmHg in [2]. The same molecule had an inhibition in vivo at 30 mg/kg in [5] of 100%. Further, in [6], the inhibition in vivo at 3 mg/kg was 100%. The AI recovery time in assay [12] stood at 73 min; in assay [7], 73 min; in assay [8], 143 min. The molecule further had a Mean aortic blood pressure at 3 mg/kg in assay [13] of 209 mmHg.
For `CCCCOC(=O)NC(Cc1ccccc1)C(=O)CC(C)C(=O)N1CCCC1C(=O)O` (stereo not given), in [4], the I50 came to 29 nM. Further, the “Mean aortic blood pressure” value in [1] is 188 mmHg; in [2] it was 176 mmHg. This molecule yielded a Change in assay [3] of -12 mmHg.
